Laboratory results: ChEMBL document CHEMBL3734660, “Inhibitory effect of cytotoxic stilbenes related to resveratrol on the expression of the VEGF, hTERT and c-Myc genes” (Eur J Med Chem, 2015)
Values after ≈ are worked out from the molar mass of the structure shown.

Columns and labels:
[1] = Selectivity ratio of IC50 for HEK293 cells to IC50 for human HT-29 cells; format: ADME, cell-based; details: HEK293 cells versus HT-29 cells, read-out: Ratio IC50
[2] = Selectivity ratio of IC50 for HEK293 cells to IC50 for human MCF7 cells; format: ADME, cell-based; details: HEK293 cells versus MCF7 cells, read-out: Ratio IC50
HT-29 [3] = assay: Inhibition of VEGF protein secretion in human HT-29 cells at 10 ug/mL after 72 hrs by ELISA relative to control; format: functional; set-up: scale not given: the % may be the effect or the level left
HT-29 [4] = assay: Down regulation of VEGF gene expression in human HT-29 cells at 10 ug/mL after 48 hrs by RT-qPCR analysis relative to control; format: functional
Summary of the method: (§1)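 HT-29 or MCF-7 cells grown to 70–80% confluence, serum-starved 24 h, then exposed to compound in DMSO for 48 h; DMSO-only control. Total RNA extracted and transcript measured by RT-qPCR, normalized to β-actin and expressed as percentage of control. At least three measurements; mean ± SEM; one-sample t-test.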

HT-29 [5] = assay: Down regulation of hTERT gene expression in human HT-29 cells at 10 ug/mL after 48 hrs by RT-qPCR analysis relative to control; format: functional; summary of the method: as §1
HT-29 [6] = assay: Down regulation of c-Myc gene expression in human HT-29 cells at 10 ug/mL after 48 hrs by RT-qPCR analysis relative to control; format: functional; summary of the method: as §1
HEK293 = assay: Cytotoxicity against HEK293 cells assessed inhibition of cell proliferation after 3 days by MTT assay; details: Homo sapiens, HEK293, 72 h
MCF7 [7] = assay: Cytotoxicity against human MCF7 cells assessed inhibition of cell proliferation after 3 days by MTT assay; details: MCF7, 72 h
HT-29 [8] = assay: Cytotoxicity against human HT-29 cells assessed inhibition of cell proliferation after 3 days by MTT assay; details: HT-29, 72 h
HT-29 [9] = assay: Inhibition of VEGF protein secretion in human HT-29 cells at 1 ng/mL after 72 hrs by ELISA relative to control; format: functional; set-up: scale not given: the % may be the effect or the level left
[10] = Inhibition of VEGF protein secretion in human HT-29 cells at 2 ng/mL after 72 hrs by ELISA relative to control; format: functional; set-up: scale not given: the % may be the effect or the level left
HT-29 [11] = assay: Inhibition of VEGF protein secretion in human HT-29 cells at 3 ng/mL after 72 hrs by ELISA relative to control; format: functional; set-up: scale not given: the % may be the effect or the level left
MCF7 [12] = assay: Inhibition of VEGF protein secretion in human MCF7 cells at 1 ng/mL after 72 hrs by ELISA relative to control; format: functional; set-up: scale not given: the % may be the effect or the level left
MCF7 [13] = assay: Inhibition of VEGF protein secretion in human MCF7 cells at 2 ng/mL after 72 hrs by ELISA relative to control; format: functional; set-up: scale not given: the % may be the effect or the level left
HT-29 [14] = assay: Down regulation of VEGF gene expression in human HT-29 cells at 1 ng/mL after 48 hrs by RT-qPCR analysis relative to control; format: functional; summary of the method: as §1
HT-29 [15] = assay: Down regulation of VEGF gene expression in human HT-29 cells at 2 ng/mL after 48 hrs by RT-qPCR analysis relative to control; format: functional; summary of the method: as §1
HT-29 [16] = assay: Down regulation of VEGF gene expression in human HT-29 cells at 3 ng/mL after 48 hrs by RT-qPCR analysis relative to control; format: functional; summary of the method: as §1
MCF7 [17] = assay: Down regulation of VEGF gene expression in human MCF7 cells at 1 ng/mL after 48 hrs by RT-qPCR analysis relative to control; format: functional; summary of the method: as §1
MCF7 [18] = assay: Down regulation of VEGF gene expression in human MCF7 cells at 2 ng/mL after 48 hrs by RT-qPCR analysis relative to control; format: functional; summary of the method: as §1
HT-29 [19] = assay: Down regulation of hTERT gene expression in human HT-29 cells at 1 ng/mL after 48 hrs by RT-qPCR analysis relative to control; format: functional; summary of the method: as §1
HT-29 [20] = assay: Down regulation of hTERT gene expression in human HT-29 cells at 2 ng/mL after 48 hrs by RT-qPCR analysis relative to control; format: functional; summary of the method: as §1
HT-29 [21] = assay: Down regulation of hTERT gene expression in human HT-29 cells at 3 ng/mL after 48 hrs by RT-qPCR analysis relative to control; format: functional; summary of the method: as §1
MCF7 [22] = assay: Down regulation of hTERT gene expression in human MCF7 cells at 1 ng/mL after 48 hrs by RT-qPCR analysis relative to control; format: functional; summary of the method: as §1
MCF7 [23] = assay: Down regulation of hTERT gene expression in human MCF7 cells at 2 ng/mL after 48 hrs by RT-qPCR analysis relative to control; format: functional; summary of the method: as §1
HT-29 [24] = assay: Down regulation of c-Myc gene expression in human HT-29 cells at 1 ng/mL after 48 hrs by RT-qPCR analysis relative to control; format: functional; summary of the method: as §1
HT-29 [25] = assay: Down regulation of c-Myc gene expression in human HT-29 cells at 2 ng/mL after 48 hrs by RT-qPCR analysis relative to control; format: functional; summary of the method: as §1
HT-29 [26] = assay: Down regulation of c-Myc gene expression in human HT-29 cells at 3 ng/mL after 48 hrs by RT-qPCR analysis relative to control; format: functional; summary of the method: as §1
MCF7 [27] = assay: Down regulation of c-Myc gene expression in human MCF7 cells at 1 ng/mL after 48 hrs by RT-qPCR analysis relative to control; format: functional; summary of the method: as §1
MCF7 [28] = assay: Down regulation of c-Myc gene expression in human MCF7 cells at 2 ng/mL after 48 hrs by RT-qPCR analysis relative to control; format: functional; summary of the method: as §1
HT-29 [29] = assay: Potency index, ratio of compound activity to resveratrol activity for down regulation of hTERT gene expression in human HT-29 cells; format: functional
HT-29 [30] = assay: Potency index, ratio of compound activity to resveratrol activity for down regulation of c-Myc gene expression in human HT-29 cells; format: functional
MCF7 [31] = assay: Potency index, ratio of compound activity to resveratrol activity for down regulation of hTERT gene expression in human MCF7 cells; format: functional
MCF7 [32] = assay: Potency index, ratio of compound activity to resveratrol activity for down regulation of c-Myc gene expression in human MCF7 cells; format: functional
MCF7 [33] = assay: Potency index, ratio of compound activity to resveratrol activity for down regulation of VEGF gene expression in human MCF7 cells; format: functional
MCF7 [34] = assay: Inhibition of VEGF protein secretion in human MCF7 cells at 10 ug/mL after 72 hrs by ELISA relative to control; format: functional; set-up: scale not given: the % may be the effect or the level left
MCF7 [35] = assay: Down regulation of VEGF gene expression in human MCF7 cells at 10 ug/mL after 48 hrs by RT-qPCR analysis relative to control; format: functional; summary of the method: as §1
MCF7 [36] = assay: Down regulation of hTERT gene expression in human MCF7 cells at 10 ug/mL after 48 hrs by RT-qPCR analysis relative to control; format: functional; summary of the method: as §1
MCF7 [37] = assay: Down regulation of c-Myc gene expression in human MCF7 cells at 10 ug/mL after 48 hrs by RT-qPCR analysis relative to control; format: functional; summary of the method: as §1

Work on `Nc1cccc(/C=C/c2ccccc2)c1` yielded a selectivity ratio [1] of 6.5, a selectivity ratio [2] of 6 and an Activity (HT-29 [3]) of 77%. For the same compound, the Activity (HT-29 [4]) was 100%, the Activity (HT-29 [5]) was 100% and the Activity (HT-29 [6]) was 100%. For the same compound, the IC50 (HEK293) was 84 µg/mL (≈ 430 µM), the IC50 (MCF7 [7]) was 14 µg/mL (≈ 71.7 µM) and the IC50 (HT-29 [8]) was 12.9 µg/mL (≈ 66.1 µM).

`Nc1cccc(/C=C/c2cccc(O)c2)c1` showed a selectivity ratio [1] greater than 2.3, a selectivity ratio [2] greater than 1.8 and an Activity (HT-29 [3]) of 92%. For the same compound, the Activity (HT-29 [4]) was 52%, the Activity (HT-29 [5]) was 58% and the Activity (HT-29 [6]) was 54%. The IC50 (HEK293) was greater than 100 µg/mL, the IC50 (MCF7 [7]) was 54 µg/mL (≈ 256 µM) and the IC50 (HT-29 [8]) was 43 µg/mL (≈ 204 µM).

In the case of `COc1ccc(/C=C/c2ccc(N)cc2)cc1`, the selectivity ratio [1] is reported as 3.4, the selectivity ratio [2] is reported as 5.7 and the Activity (HT-29 [9]) is reported as 92%. The Activity [10] was 84%, the Activity (HT-29 [11]) was 59% and the Activity (MCF7 [12]) was 100%. For the same compound, the Activity (MCF7 [13]) was 75%, the Activity (HT-29 [14]) was 65% and the Activity (HT-29 [15]) was 66%. For the same compound, the Activity (HT-29 [16]) was 67%, the Activity (MCF7 [17]) was 48% and the Activity (MCF7 [18]) was 36%. The Activity (HT-29 [19]) was 100%, the Activity (HT-29 [20]) was 100% and the Activity (HT-29 [21]) was 48%. For the same compound, the Activity (MCF7 [22]) was 80%, the Activity (MCF7 [23]) was 51% and the Activity (HT-29 [24]) was 88%. For the same compound, the Activity (HT-29 [25]) was 71%, the Activity (HT-29 [26]) was 69% and the Activity (MCF7 [27]) was 54%. It also gave an Activity (MCF7 [28]) of 30%, a Ratio (HT-29 [29]) of 3000 and a Ratio (HT-29 [30]) of 3000. It also gave a Ratio (MCF7 [31]) of 3000, a Ratio (MCF7 [32]) of 3000 and a Ratio (MCF7 [33]) of 5000. For the same compound, the IC50 (HEK293) was 0.012 µg/mL (≈ 0.0533 µM), the IC50 (MCF7 [7]) was 0.0021 µg/mL (≈ 0.00932 µM) and the IC50 (HT-29 [8]) was 0.0036 µg/mL (≈ 0.016 µM).

With `Nc1cccc(/C=C/c2ccccc2O)c1` the selectivity ratio [1] was 3.2, the selectivity ratio [2] was 3.9 and the Activity (HT-29 [3]) was 76%. The Activity (HT-29 [4]) was 38%, the Activity (HT-29 [5]) was 52% and the Activity (HT-29 [6]) was 37%. For the same compound, the IC50 (HEK293) was 96 µg/mL (≈ 454 µM), the IC50 (MCF7 [7]) was 24.7 µg/mL (≈ 117 µM) and the IC50 (HT-29 [8]) was 30.4 µg/mL (≈ 144 µM).

Work on `COc1ccc(/C=C/c2ccccc2O)cc1` [2-hydroxy-4'-methoxystilbene] yielded a selectivity ratio [1] of 2.1, a selectivity ratio [2] of 1.2 and an Activity (HT-29 [3]) of 69%. For the same compound, the Activity (HT-29 [4]) was 41%, the Activity (HT-29 [5]) was 72% and the Activity (HT-29 [6]) was 58%. The IC50 (HEK293) was 21 µg/mL (≈ 92.8 µM), the IC50 (MCF7 [7]) was 17 µg/mL (≈ 75.1 µM) and the IC50 (HT-29 [8]) was 10 µg/mL (≈ 44.2 µM).

Compound `Nc1ccc(/C=C/c2ccccc2)cc1` [(E)-4-STYRYLANILINE] has a selectivity ratio [1] of 2.6, a selectivity ratio [2] of 0.7 and an Activity (HT-29 [3]) of 78%. For the same compound, the Activity (HT-29 [4]) was 24%, the Activity (HT-29 [5]) was 65% and the Activity (HT-29 [6]) was 46%. It also gave an IC50 (HEK293) of 11.4 µg/mL (≈ 58.4 µM), an IC50 (MCF7 [7]) of 16 µg/mL (≈ 81.9 µM) and an IC50 (HT-29 [8]) of 4.4 µg/mL (≈ 22.5 µM).

Compound `Oc1ccc(/C=C/c2cc(O)cc(O)c2)cc1` [RESVERATROL] has a selectivity ratio [1] of 0.2, a selectivity ratio [2] of 0.4 and an Activity (HT-29 [3]) of 78%. The Activity (MCF7 [34]) was 100%, the Activity (HT-29 [4]) was 65% and the Activity (MCF7 [35]) was 54%. It also gave an Activity (HT-29 [5]) of 57%, an Activity (MCF7 [36]) of 77% and an Activity (HT-29 [6]) of 51%. For the same compound, the Activity (MCF7 [37]) was 41%, the IC50 (HEK293) was 7.1 µg/mL (≈ 31.1 µM) and the IC50 (MCF7 [7]) was 16.1 µg/mL (≈ 70.5 µM). The IC50 (HT-29 [8]) was 34.1 µg/mL (≈ 149 µM).
